Screening results deposited in PubChem BioAssay by The Scripps Research Institute Molecular Screening Center.
An excerpt weighted towards active compounds, which were near 2.9% of everything screened.
mABHD4 FP: ABHD4 (mouse) inhibition, primary FP screen; Q8VD66; purified mABHD4, FP-Rh probe fluorescence polarization; inhibition, % at 8.92 µM; 370,000 compounds, 0.54% hits; AID 720543;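 active = inhibition exceeding the mean over every tested compound plus 3 SD, cut at about 30% in these data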;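 also: 0% = plate median of compound wells and 100% = S159A mutant with DMSO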
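Test system: mouse ABHD4 enzyme, wild type. Reagent: FP-Rh fluorescent activity-based probe, added after compound pre-incubation. Timing: pre-incubation 45 min, probe exposure 60 min, at 25 °C. Technique: FP readout, ex 525 nm / em 598 nm. Benchmarks: high control S159A mutant with DMSO, low control median of compound wells.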
SIAE primary: human SIAE inhibition, primary screen; Q9HAT2; 370,000 compounds, 0.69% hits; inhibition, % at 9.66 µM; SIAE FP-Rh probe binding, fluorescence polarization;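 active = inhibition above a cutoff: mean of compounds within the control limits plus 3 SD of those, cut at about 17% in these data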;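 also: 0% = plate median of compound wells and 100% = probe without SIAE protein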
PRMT1 FP inh: inhibitors of human PRMT1; inhibition, % at 2.79 µM; Q99873; 370,000 compounds, 1.3% hits; recombinant PRMT1, activity-based probe fluorescence polarization; AID 652257;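 active = inhibition above about 21% made by adding two undisclosed values, limit read from the data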
Target sequence (Q99873 whole entry, looked up): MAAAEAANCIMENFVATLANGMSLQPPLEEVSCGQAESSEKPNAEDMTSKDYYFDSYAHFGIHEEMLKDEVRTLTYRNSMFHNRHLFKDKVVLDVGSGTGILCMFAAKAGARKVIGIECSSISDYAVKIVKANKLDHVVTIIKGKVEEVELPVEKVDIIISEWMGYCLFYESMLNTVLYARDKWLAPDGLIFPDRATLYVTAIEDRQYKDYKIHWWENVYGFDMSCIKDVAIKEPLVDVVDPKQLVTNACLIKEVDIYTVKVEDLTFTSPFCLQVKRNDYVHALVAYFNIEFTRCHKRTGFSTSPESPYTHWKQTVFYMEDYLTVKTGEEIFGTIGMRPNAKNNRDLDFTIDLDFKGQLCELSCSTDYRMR
TCR-CD3 inh: blocks the human TCR-CD3 interaction | inhibition, % at 9.4 µM | TAMRA-labeled TCR probe fluorescence, biochemical | 360,000 compounds, 0.37% hits; in the data active = inhibition above about 19%;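 also: recombinant mutant TCR 2C K166C tagged with TAMRA read by polarization; 0% = receptor in buffer alone and 100% = receptor with positive control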
PAD4 FP inh: PAD4 (human) enzyme inhibition | AID 485272 | recombinant PAD4, RCA probe fluorescence polarization | 330,000 compounds, 0.41% hits | Q9UM07 | inhibition, % at 6.36 µM;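 active = percent inhibition above a cutoff equal to the mean of all tested compounds plus 3 SD, cut at about 15% in these data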;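 also: 0% = PAD4 with RCA probe and DMSO and 100% = probe without PAD4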
HTRA1 inhibitor: blocks human HTRA1 serine peptidase. Q92743. recombinant HTRA1, FP-rhodamine activity-based probe, fluorescence polarization. inhibition, % at 5.96 µM. 340,000 compounds, 0.5% hits; in the data active = inhibition above about 36%;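 also: 0% = enzyme with DMSO and 100% = wells lacking enzyme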
SIAE inh conf: confirmation of human SIAE inhibitors; shares compounds with SIAE primary; SIAE FP-Rh activity-based probe, fluorescence polarization; inhibition, % at 9.66 µM; 2,300 compounds, 13% hits;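 active = mean inhibition of the replicates above the hit cutoff set in the primary screen, cut at about 17% in these data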;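 also: 0% = SIAE with DMSO and probe and 100% = probe without SIAE; inhibitors lower polarization as more probe stays unbound to SIAE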
The depositor's hits bear a star.

What do the screens show for `COc1ccc(CC2=CC(=O)c3ccccc3C2=O)cc1`?
mABHD4 FP: 21; SIAE primary: 18*; PRMT1 FP inh: 79*; TCR-CD3 inh: 4; PAD4 FP inh: -10; HTRA1 inhibitor: 2; SIAE inh conf: 6

How did CCn1c(CCNC(=O)c2ccc(Cl)cc2)n[nH]c1=S do in these assays?
mABHD4 FP: 2; SIAE primary: 22*; PRMT1 FP inh: -1; TCR-CD3 inh: -2; PAD4 FP inh: -4; HTRA1 inhibitor: 1; SIAE inh conf: -2

What do the screens show for `Cc1nnc(N2C(=O)C(O)=C(C(=O)c3ccco3)C2c2ccc(C(C)C)cc2)s1` (centres undefined)?
mABHD4 FP: -2; SIAE primary: -10; PRMT1 FP inh: 10; TCR-CD3 inh: 0; PAD4 FP inh: -18; HTRA1 inhibitor: -7

How did Cc1cc(NC(=O)Cc2ccsc2)ccc1Br do in these assays?
mABHD4 FP: -16; SIAE primary: -4; PRMT1 FP inh: -4; TCR-CD3 inh: -4; PAD4 FP inh: -1; HTRA1 inhibitor: -14

How did O=C(CSc1nc2ccccc2nc1N1CCCCC1)N1CCN(S(=O)(=O)c2cc(Cl)ccc2Cl)CC1 do in these assays?
mABHD4 FP: 4; SIAE primary: -2; PRMT1 FP inh: 1

How did CC1(C)CC(=O)C2=C(C1)NC1=C(C(=O)c3ccccc31)C2c1ccc(Cl)cc1 (centres undefined) do in these assays?
mABHD4 FP: 27; SIAE primary: 30*; PRMT1 FP inh: 1; TCR-CD3 inh: -1; PAD4 FP inh: 3; HTRA1 inhibitor: 8; SIAE inh conf: 14

Results for Oc1ccc2ccccc2c1/C=N/Nc1ccccc1 ?
mABHD4 FP: 21; SIAE primary: 9; PRMT1 FP inh: 6; TCR-CD3 inh: 4; PAD4 FP inh: 11; HTRA1 inhibitor: 12

What do the screens show for `O=C(OCc1cn(Cc2ccc(F)cc2)nn1)N1CCOCC1`?
mABHD4 FP: 3; SIAE primary: -1; PRMT1 FP inh: -1

What do the screens show for `Cc1ccc(-n2nc(C)c3c2OC(N)=C(C#N)C3c2ccc(C)o2)cc1` (centres undefined)?
mABHD4 FP: 28; SIAE primary: 7; PRMT1 FP inh: 19; TCR-CD3 inh: -1; PAD4 FP inh: -11; HTRA1 inhibitor: 10

Results for Cc1ccc2c(c1)=C(c1sc(N(C)c3ccc(O)cc3)nc1O)C(=O)N=2 ?
mABHD4 FP: 19; SIAE primary: 17*; PRMT1 FP inh: -1; TCR-CD3 inh: -1; PAD4 FP inh: 0; HTRA1 inhibitor: -3; SIAE inh conf: 8

How did COc1ccc(N2CCN(CCCNC(=O)Cc3ccc(C(F)(F)F)cc3)CC2)cc1 do in these assays?
mABHD4 FP: 0; SIAE primary: 5; PRMT1 FP inh: -5

What do the screens show for `COc1ccc(-c2csc(N3CCN(c4cc(C)nc5ccccc45)CC3)n2)cc1OC`?
mABHD4 FP: 8; SIAE primary: 20*; PRMT1 FP inh: 2; TCR-CD3 inh: -5; PAD4 FP inh: 2; HTRA1 inhibitor: -1; SIAE inh conf: 7

What do the screens show for `CCc1nnc(NC(=O)CSc2nc3c([nH]c4ccccc43)c(=O)n2CCOC)s1`?
mABHD4 FP: 11; SIAE primary: 18*; PRMT1 FP inh: -1; TCR-CD3 inh: -6; PAD4 FP inh: -4; HTRA1 inhibitor: 2; SIAE inh conf: -1

How did COC(=O)C1=C(C)N(Cc2ccc(C(F)(F)F)cc2)C(=NCc2ccccc2)NC1c1cccc(C(F)(F)F)c1 (centres undefined) do in these assays?
mABHD4 FP: 23; SIAE primary: -1; PRMT1 FP inh: 1; TCR-CD3 inh: 0

How did O=C(COC(=O)c1cc(Cl)ccc1O)NCCC1=CCCCC1 do in these assays?
mABHD4 FP: -1; SIAE primary: 17*; PRMT1 FP inh: 0; TCR-CD3 inh: -4; PAD4 FP inh: -4; HTRA1 inhibitor: 1; SIAE inh conf: 0

What do the screens show for `CCCC[C@@H]1C(=O)N2N=Cc3cscc3[C@H]2N2N=Cc3cscc3[C@@H]12`?
mABHD4 FP: -4; SIAE primary: -2; PRMT1 FP inh: 2

How did O=C(N/N=C/c1ccoc1)c1ccccc1Br do in these assays?
mABHD4 FP: -4; SIAE primary: -4; PRMT1 FP inh: -3; TCR-CD3 inh: 3; HTRA1 inhibitor: -3

How did C[C@H]1[C@@H](c2ccccc2)Oc2c(Cl)cccc2S(=O)(=O)N1C do in these assays?
mABHD4 FP: 0; SIAE primary: -1; PRMT1 FP inh: 2; TCR-CD3 inh: -1

How did CC(NCc1ccco1)C(=O)N1CCOCC1 (centres undefined) do in these assays?
mABHD4 FP: -1; SIAE primary: -4; PRMT1 FP inh: 1

What do the screens show for `COC(=O)c1sccc1NC(=O)c1cccc(OC)c1`?
mABHD4 FP: -10; SIAE primary: 4; PRMT1 FP inh: 0; TCR-CD3 inh: 1; PAD4 FP inh: -3; HTRA1 inhibitor: -22

How did COc1ccc(/C=C/S(=O)(=O)NC2CCCC2)c(CNC(=O)OC(C)(C)C)c1 do in these assays?
mABHD4 FP: -6; SIAE primary: -2; PRMT1 FP inh: 2

How did CCOC(=O)c1[nH]c(C)c(C(=O)N2CCOCC2)c1C do in these assays?
mABHD4 FP: -2; SIAE primary: 22*; PRMT1 FP inh: 3; TCR-CD3 inh: -1; PAD4 FP inh: 2; HTRA1 inhibitor: 1; SIAE inh conf: 2

How did O=C(CSc1nnc(-c2ccccc2)n1-c1ccc(Cl)cc1)c1ccc(Cl)cc1 do in these assays?
mABHD4 FP: 2; SIAE primary: 2; PRMT1 FP inh: -1

Results for CCOc1ccc2nc(NC(=O)Nc3cccs3)sc2c1 ?
mABHD4 FP: 16; SIAE primary: 34*; PRMT1 FP inh: 0; TCR-CD3 inh: -1; PAD4 FP inh: 1; HTRA1 inhibitor: 3; SIAE inh conf: 9

How did Cc1ccn2c(Nc3ccccc3C)c(-c3ccccn3)nc2c1 do in these assays?
mABHD4 FP: 7; SIAE primary: 18*; PRMT1 FP inh: -2; TCR-CD3 inh: -9; PAD4 FP inh: -3; HTRA1 inhibitor: 10; SIAE inh conf: 5

Results for CCOc1ccc(NC(=O)c2cc3ccccc3cc2O)cc1 ?
mABHD4 FP: 16; SIAE primary: 18*; PRMT1 FP inh: 0; TCR-CD3 inh: -5; PAD4 FP inh: 6; HTRA1 inhibitor: 4; SIAE inh conf: -1

What do the screens show for `COc1ccc(C2C(C(=O)c3cccs3)=C(O)C(=O)N2c2cccc(C)n2)cc1` (centres undefined)?
mABHD4 FP: 0; SIAE primary: 5; PRMT1 FP inh: 0; TCR-CD3 inh: 0; PAD4 FP inh: -3; HTRA1 inhibitor: 2
